Screens: PubChem, Johns Hopkins Ion Channel Center
In the library only some 3.5% were active in any assay of this set; here they are far more common.
MrgX1 ag – activates human MrgX1 receptor signaling | Q96LB2 | MrgX1-HEK293 cells, Fluo-4 calcium fluorescence, agonist mode; stronger effect = higher value | B-score at 10 µM | 0.44% of 310,000 active | AID 588627;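 active = calcium response B-score plate-corrected fluorescence ratio at least 3 library SD, with starting fluorescence B-score inside 5 SD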
Target sequence (Q96LB2 whole entry, looked up): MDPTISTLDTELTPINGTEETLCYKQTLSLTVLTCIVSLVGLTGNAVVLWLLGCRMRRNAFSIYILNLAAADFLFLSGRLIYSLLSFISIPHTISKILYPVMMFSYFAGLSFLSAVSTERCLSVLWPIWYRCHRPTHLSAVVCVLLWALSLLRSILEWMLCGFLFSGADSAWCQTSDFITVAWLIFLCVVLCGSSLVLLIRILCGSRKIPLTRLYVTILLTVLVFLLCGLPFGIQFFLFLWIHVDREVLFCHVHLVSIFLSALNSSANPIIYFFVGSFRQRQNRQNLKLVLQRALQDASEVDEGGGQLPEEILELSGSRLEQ
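Assay system: MrgX1-expressing HEK293 cells / Amount: fifteen thousand cells per well / Doses: test compound in the initial addition of three / Timing: cells plated overnight, dye loaded 0.5 h 37 °C, 0.5 h room temperature / Technique: kinetic calcium dye fluorescence, Fluo-4 NW / Control set: positive and negative controls per plate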
MrgX1 PAM – human MrgX1 positive allosteric modulation, primary screen. Q96LB2. MrgX1-HEK293, Fluo-4 calcium flux, FDSS; stronger effect = higher value. B-score at 10 µM. 0.63% of 310,000 active;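 active = plate-corrected calcium response at least 3 library SD above typical, normal starting fluorescence, not activating the receptor alone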;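 also: compound read alongside a low EC10 to EC30 dose of BAM8-22 agonist; peak minus trough fluorescence over baseline measured at the second addition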
RGS4 pot – RGS4 potentiation or activation. AID 463111. HEK293 M3R/inducible RGS4, carbachol calcium flux Fluo4; stronger effect = lower value. B-score at 10 µM. 0.92% of 310,000 active;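 active = B-score of the integrated calcium signal more than 4 SD below the library mean, with starting fluorescence not abnormally high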;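 also: negative B-score means reduced calcium response which marks RGS4 activation or potentiation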
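System: HEK293 FlpIn-TREx cells, stable M3R, doxycycline-inducible RGS4. Timing: overnight RGS4 induction, 30 min dye load 37 °C, 20 min compound RT. Also added: carbachol, ECmax concentration. Measured by: Fluo4 fluorescence kinetic imaging of calcium. Evaluation: integrated calcium ratio converted to B score.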
MrgX1 antagonist – human MrgX1 receptor antagonism, primary screen | MRGX1-HEK293 calcium flux, Fluo-4, BAM8-22 antagonism; stronger effect = lower value | B-score at 10 µM | 1.3% of 310,000 active | Q96LB2;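 active = calcium-response B-score plate-corrected more than 3 library SD below zero, starting fluorescence within 5 deviations, no agonist response on first addition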;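 also: peak minus trough fluorescence over baseline after final BAM8-22 challenge near maximal dose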
RGS4 block – human RGS4 inhibition; P49798; HEK293 M3R/RGS4 inducible, Fluo-4 calcium flux; stronger effect = higher value; triggered by carbachol at its EC20; B-score at 10 µM; 0.45% of 310,000 active;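 active = B-score, a plate-corrected calcium signal, over three deviations above library mean, with baseline fluorescence within five deviations of library mean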;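 also: RGS4 expression induced by doxycycline in cells with stable M3 receptor; B-score is computed from the integrated fluorescence ratio over baseline after carbachol; higher B-score means a larger calcium signal and so more RGS4 inhibition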
Target sequence (P49798 whole entry, looked up): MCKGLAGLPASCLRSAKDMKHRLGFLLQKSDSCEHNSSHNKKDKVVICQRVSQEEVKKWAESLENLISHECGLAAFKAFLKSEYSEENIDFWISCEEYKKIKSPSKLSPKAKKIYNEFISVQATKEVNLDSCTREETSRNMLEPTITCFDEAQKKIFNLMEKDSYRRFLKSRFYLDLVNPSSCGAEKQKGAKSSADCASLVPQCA
RGS4 act valid – RGS4 activation, validation assay | shares compounds with RGS4 pot | HEK293 M3R/RGS4 inducible, carbachol calcium flux Fluo4 | inhibition, % at 10 µM | 89% of 1,100 active | AID 602282;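 active = inhibition above 3 SD of the buffer control wells, cut at about 41% in these data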;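 also: signal is the integrated peak-minus-minimum Fluo4 fluorescence over baseline ratio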
RGS4 act ctr – RGS4 activator counter-screen hit in non-induced cells | shares compounds with RGS4 pot | HEK293 M3R non-induced RGS4, Fluo4 calcium flux; after carbachol challenge at its EC90 | inhibition, % at 10 µM | 82% of 1,100 active;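 active = inhibition exceeding 3 SD of buffer-only control wells, cut at about 26% in these data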;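 also: percent drop in integrated peak-minus-baseline over baseline Fluo4 ratio after carbachol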
Starred values were filed as active, the others as inactive; i = inactive; nt = no result given.

SMILES	MrgX1 ag	MrgX1 PAM	RGS4 pot	MrgX1 antagonist	RGS4 block	RGS4 act valid	RGS4 act ctr
Cc1csc(NC(=O)c2cc(-c3ccccc3)nc3ccccc23)n1	i	i	-7.8*	i	i	86*	43*
COc1ccc(-c2csc3ncnc(N4CCN(c5ccccc5OC)CC4)c23)cc1	i	i	-8.6*	i	i	86*	49*
NCCCCC(N)c1cn([C@@H](CCC(=O)O)C(=O)N2CCNCC2)nn1 (stereo not given in full)	i	i	nt	i	nt	nt	nt
O=C(Nc1cccc(C(F)(F)F)c1)c1ccccc1NC(=O)C1CCCCC1	i	i	i	i	i	nt	nt
COC(=O)C1CCN(c2nc3ccccc3nc2C(C#N)C(=O)OCC(C)C)CC1 (stereo not given)	i	i	-7.9*	i	i	91*	75*
CC(=O)c1cccc(OCC(=O)N2CCN(c3ccc(C(F)(F)F)cn3)CC2)c1	i	i	-12*	i	i	0	0
Cc1ccccc1OCc1n(CC(=O)OC2CC(C)CCC2C(C)C)c2ccccc2[n+]1C (stereo not given)	i	i	-13*	-7.2*	i	92*	91*
OC(C#CCN1CCCC1)(c1ccccc1)c1ccccc1	i	i	-7.6*	i	i	94*	91*
CCOc1ccc(Br)cc1C1C(C(=O)OC)=C(N)Oc2cc(N(C)C)ccc21 (stereo not given)	i	i	-9.2*	i	i	92*	69*
O=C(CN1CCN(Cc2ccccc2Cl)C1=O)NC1CCCCCCC1	i	i	i	i	i	nt	nt
COc1ccc(S(=O)(=O)n2cnc3cc(C)c(C)cc32)cc1C	i	i	-10*	i	i	88*	46*
COc1cccc(NC(=O)Cn2cnc3sc(C)c(S(=O)(=O)N4CCCCC4)c3c2=O)c1	i	i	i	i	i	nt	nt
COc1ccc(-c2cn[nH]c2-c2ccc(OCc3ccccc3)cc2O)cc1	i	i	-9.7*	i	i	0	0
CC1Sc2ccc(S(=O)(=O)N3CCC(C(=O)N4CCN(C)CC4)CC3)cc2NC1=O (stereo not given)	i	i	i	i	i	nt	nt
COc1ccc(-c2oc3ncnc(NCCN4CCOCC4)c3c2-c2ccc(OC)cc2)cc1	i	i	-9.8*	i	i	88*	70*
COc1ccc(C(=O)NCCCNC(=O)c2cnccn2)cc1	i	i	i	i	i	nt	nt
CCN(CC)CCSc1nnc2c3cc(C)ccc3n(Cc3ccccc3)c2n1	i	i	-11*	i	i	93*	85*
CNC(=S)Nc1cccc(S(=O)(=O)NC2=NCCC2)c1	i	i	i	i	i	nt	nt
Cc1nc(SCCOc2ccccc2F)[nH]c(=O)c1Cc1ccccc1	i	i	i	i	i	nt	nt
CC[N+]1(C)CCC(=C2c3ccccc3CC(=O)c3sccc32)CC1 (stereo not given)	i	i	-11*	-6.7*	i	95*	84*
Cc1cc(/C=C(\C#N)C(=O)N2CCCCC2)cc(C)c1O	i	i	i	i	i	nt	nt
COc1ccc(C2c3ccc4ccccc4c3Oc3ncn(CCCN(C)C)c(=N)c32)cc1 (stereo not given)	i	i	-8.6*	i	i	40*	84*
CC(C)C(C)(C#N)NC(=O)CSc1nnc(-c2ccccc2)o1 (stereo not given)	i	i	i	i	i	nt	nt
COc1ccc(C)c2sc(=NC(=O)c3cccc(N4C(=O)CCC4=O)c3)n(C)c12	i	i	i	i	i	nt	nt
O=C(NCc1ccc2c(c1)OCO2)c1ccc2c(c1)N(Cc1c(F)cccc1Cl)C(=O)CS2	i	i	-7.7*	i	i	93*	60*
SMILES	MrgX1 ag	MrgX1 PAM	RGS4 pot	MrgX1 antagonist	RGS4 block	RGS4 act valid	RGS4 act ctr
CC(=O)c1ccc(C(=O)N2CCc3c([nH]c4ccccc34)C2c2cccc(C)n2)s1 (stereo not given)	i	i	i	i	i	nt	nt
O=C1C2CSCN2C(=O)CN1CCCN1CCN(C(c2ccccc2)c2ccccc2)CC1 (stereo not given)	i	i	-8*	i	i	84*	34*
COc1cccc(-c2nc(N3CCCCC3)c3ccccc3n2)c1O	i	i	-8.8*	i	i	92*	91*
COc1ccccc1N1CCN(S(=O)(=O)Cc2ccccc2Cl)CC1	i	i	i	i	i	nt	nt
CC1CCCC(N2CCN(C(=O)c3ccc([N+](=O)[O-])cc3)CC2)C1 (stereo not given)	i	i	i	i	i	nt	nt
CCn1c(=O)n(CC)c2cc(S(=O)(=O)Nc3c(C)cccc3C)ccc21	i	i	i	i	i	nt	nt
CCn1cc(Cl)c(C(=O)Nc2ccc(OC)c(OC)c2)n1	i	i	i	i	i	nt	nt
CCCCOc1ccccc1Cn1c(=O)oc2ccc(C)cc21	i	i	-7.7*	i	i	92*	91*
CC1(C)C2CC[C@]3(C)C(CC=C4[C@@H]5C[C@@](C)(CO)[C@@H](O)C[C@]5(C(=O)O)CC[C@]43C)[C@@]2(C)CC[C@@H]1O (stereo not given in full)	i	i	i	i	i	nt	nt
Brc1cccc(-c2cnc3n2CCCCC3)c1	i	i	-7.9*	i	i	84*	56*
CC(C)Nc1nnc(SCC(=O)Nc2ccc3c(c2)C(=O)c2ccccc2C3=O)s1	i	i	-11*	i	i	88*	45*
COC(=O)c1ccc(C2NCCc3cc(OC)c(OC)cc32)cc1 (stereo not given)	i	i	i	i	i	nt	nt
Cc1ccc(OCCC(=O)N(CC(=O)Nc2ccccc2C(F)(F)F)Cc2ccco2)cc1	i	i	i	i	i	nt	nt
COC(Cc1ccccc1N1CCCC1=O)OC	i	i	i	i	i	nt	nt
c1ccc2c(c1)[nH]c1c(N3CCN(C4CCCCC4)CC3)ncnc12	i	i	-7.8*	i	i	64*	84*
O=C(c1cc2ccccc2oc1=O)N(Cc1ccccc1F)C1CCS(=O)(=O)C1 (stereo not given)	i	i	i	i	i	nt	nt
